Screening results as filed in PubChem.
CaV13 FRET inh: Primary screen for inhibitors of IQ motif and Ca2+-dependent inactivation inhibitor domain binding in CACNA1D, Förster resonance energy transfer in living cells, … | HEK cells, CFP/YFP FRET ICDI-IQ, plate reader, 10 min; percent FRET-ratio fall versus neutral wells | inhibition, % at 12.3 µM | 340,000 tested, 0.098% active;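 active means mean replicate inhibition of at least 30% and at least 1% of replicates passing that level; inconclusive means only one of the two criteria is met; inactive means neither criterion is met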;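 further: 0% = median of the neutral control wells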
AF4-AF9 inh: blocks AF4 peptide binding to human AF9. inhibition, % at 10 µM. P42568. 350,000 tested, 0.47% active. AlphaScreen, biotin-AF4 peptide binding to FLAG-AF9;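 active means every replicate reaching a set inhibition limit, whatever the replicate mean, cut at about 25% in these data; inconclusive means mean inhibition reaches that limit but some replicates miss it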;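 further: 0% = plate neutral control median and 100% = total signal loss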
Target sequence (P42568 whole entry, looked up): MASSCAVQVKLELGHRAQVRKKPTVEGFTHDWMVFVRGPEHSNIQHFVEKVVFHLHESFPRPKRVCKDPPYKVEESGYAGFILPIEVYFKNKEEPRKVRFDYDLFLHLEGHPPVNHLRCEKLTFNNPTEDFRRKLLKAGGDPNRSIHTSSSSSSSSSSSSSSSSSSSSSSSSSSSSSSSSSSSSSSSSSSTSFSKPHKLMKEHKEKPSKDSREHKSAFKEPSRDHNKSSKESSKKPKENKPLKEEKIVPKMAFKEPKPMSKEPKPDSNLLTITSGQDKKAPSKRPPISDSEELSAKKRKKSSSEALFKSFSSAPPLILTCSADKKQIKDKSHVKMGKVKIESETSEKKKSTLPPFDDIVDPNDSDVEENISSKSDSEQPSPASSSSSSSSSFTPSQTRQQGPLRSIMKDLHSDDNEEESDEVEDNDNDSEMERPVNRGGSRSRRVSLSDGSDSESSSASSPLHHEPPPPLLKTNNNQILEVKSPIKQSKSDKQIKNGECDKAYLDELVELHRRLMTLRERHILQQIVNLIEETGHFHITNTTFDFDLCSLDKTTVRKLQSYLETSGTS
SIRT5 inh: sirtuin-5 (human) deacylase inhibition | Purified SirT5, succinyl-peptide AMC, trypsin-coupled fluorescence | 330,000 tested, 1.1% active | Q9NXA8 | inhibition, % at 15 µM; in the data active means inhibition above about 15%; inconclusive means no clear call, values can overlap the other calls
DENV2 CPE: protects cells from dengue virus 2 cytopathic effect; DENV2-infected cells, cytopathic effect rescue, plate reader; CPE inhibition, % at 9.99 µM; 350,000 tested, 1.7% active; in the data active means CPE inhibition above about 20%, passing the limit was not always enough; inconclusive means no clear call, values can overlap the other calls; tested in BHK-21 cells;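 further: 0% = median of neutral control wells and 100% = median of positive control wells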
S100A4 MyoIIA: inhibitors of human S100A4 binding to myosin IIA peptide; P26447; S100A4/TAMRA-MyoIIA peptide fluorescence polarization; inhibition, % at 10.7 µM; 360,000 tested, 0.14% active; AID 652163;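 active means mean inhibition of at least 70% across replicates, with every replicate also reaching that level; inconclusive means mean inhibition reaches 70% but some replicates fall short; inactive means mean inhibition below 70%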
Target sequence (P26447 whole entry, looked up): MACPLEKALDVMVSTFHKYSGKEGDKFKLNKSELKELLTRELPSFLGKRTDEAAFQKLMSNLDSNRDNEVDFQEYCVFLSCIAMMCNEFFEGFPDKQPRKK
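Test system – S100A4 monomer (human) · Compound – single-point compound testing · Schedule – 5 min incubation before reading · Probe or stimulus – TAMRA-labelled myosin IIA heavy-chain peptide probe, 5 nM · Benchmarks – neutral control DMSO, positive control TFP · Medium – Calcium-containing HEPES buffer, pH 7.2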
The depositor's hits bear a star; ! = a repeat was not active. Hits are enriched below; roughly 2.7% of the tested compounds scored in any of these assays.

How did COC(=O)c1cn(CC(=O)N2CCCCCC2)c2ccccc12 do in these assays?
CaV13 FRET inh: -4

What do the screens show for `C[C@H](CO)N1C[C@H](C)[C@@H](CN(C)C(=O)c2cccnc2)Oc2cc(C3=CCCC3)ccc2S1(=O)=O`?
AF4-AF9 inh: -3; SIRT5 inh: 0; DENV2 CPE: 2; S100A4 MyoIIA: 9

What do the screens show for `O=C(Nc1ccccc1)N1CC(=O)N2[C@H](C1)[C@H](c1ccc(C#CC3CC3)cc1)[C@@H]2CO`?
AF4-AF9 inh: 0; SIRT5 inh: 3; DENV2 CPE: 13; S100A4 MyoIIA: 5

What do the screens show for `CC(C)N(Cc1cnn(C)c1)C(=O)c1ccc(OC2CCN(Cc3ccccn3)CC2)cc1`?
CaV13 FRET inh: -14; AF4-AF9 inh: 2; SIRT5 inh: 17*; DENV2 CPE: 1; S100A4 MyoIIA: -2

How did C[C@@H]1CN([C@@H](C)CO)C(=O)c2cc(NC(=O)C3CCCCC3)ccc2O[C@@H](C)CCCCO[C@H]1CN(C)CC1CCCCC1 do in these assays?
AF4-AF9 inh: 0; SIRT5 inh: -1; DENV2 CPE: -7; S100A4 MyoIIA: -6

How did S=C(NCC1CCCO1)N1CCN(c2ccccc2)CC1 (configuration not stated) do in these assays?
CaV13 FRET inh: -11; AF4-AF9 inh: 1; DENV2 CPE: 6; S100A4 MyoIIA: -1

Results for C#CCOCCOCCOCCNc1nc(N2CCN(C(=O)[C@H](CCCN=C(N)N)n3cc(C(N)[C@@H](C)CC)nn3)CC2)nc(N2CCN(C(=O)[C@H](CC(N)=O)n3cc([C@@H](N)CC(N)=O)nn3)CC2)n1 (some centres not stated) ?
CaV13 FRET inh: -5; AF4-AF9 inh: 25*; SIRT5 inh: -7; DENV2 CPE: -5; S100A4 MyoIIA: 17

What do the screens show for `CN(C)C(=O)c1ccc(-c2ccc([C@H]3[C@H](CO)N4CCCCN(C(=O)C5CC5)C[C@@H]34)cc2)cc1`?
AF4-AF9 inh: -3; SIRT5 inh: 2; DENV2 CPE: 1; S100A4 MyoIIA: -11

How did COC(=O)c1ccc2nc(-c3ccc(C)cc3)c(Cc3cccc(F)c3)n2c1 do in these assays?
CaV13 FRET inh: -5; AF4-AF9 inh: -1; SIRT5 inh: -3; DENV2 CPE: 8; S100A4 MyoIIA: -6

How did CCCNC(=O)C[C@@H]1C[C@H]2c3cc(NC(=O)NC4CCCCC4)ccc3O[C@H]2[C@@H](CO)O1 do in these assays?
AF4-AF9 inh: 0; SIRT5 inh: -7; DENV2 CPE: 2; S100A4 MyoIIA: -4

Results for O=C(c1ccccc1)N1CC2(C1)[C@H](c1ccccc1)[C@H](CO)N2Cc1ccccn1 ?
AF4-AF9 inh: 0; SIRT5 inh: 1; DENV2 CPE: -2; S100A4 MyoIIA: 33

Results for CC(=O)c1cc(-c2ccc(F)cc2)n(CCC(=O)NC(C)(C)C)c1C ?
CaV13 FRET inh: 4; AF4-AF9 inh: 2; SIRT5 inh: 20*; DENV2 CPE: 8; S100A4 MyoIIA: -5

Results for CN1C(=O)c2cc(NC(=O)c3cccs3)ccc2OC[C@H]2O[C@H](CC(=O)NCCN3CCCCC3)CC[C@H]21 ?
AF4-AF9 inh: 3; SIRT5 inh: 3; DENV2 CPE: 4; S100A4 MyoIIA: 0

Results for C[C@@H]1CN([C@H](C)CO)C(=O)c2cc(N(C)C)ccc2O[C@H]1CN(C)S(=O)(=O)c1ccccc1 ?
AF4-AF9 inh: -1; SIRT5 inh: 33*; DENV2 CPE: 1; S100A4 MyoIIA: -5

How did CN(CCc1ccccc1)C(=O)c1ccc(NC(=O)Cc2ccc(NC(=O)C3CCN(C(=O)C4CC4)CC3)cc2)cc1 do in these assays?
CaV13 FRET inh: -4; AF4-AF9 inh: inconclusive; SIRT5 inh: -4; DENV2 CPE: 16; S100A4 MyoIIA: -1

What do the screens show for `C[C@H](CO)N1C[C@H](C)[C@@H](CN(C)Cc2ccc(Cl)c(Cl)c2)Oc2c(NC(=O)CCC(F)(F)F)cccc2C1=O`?
CaV13 FRET inh: -5; AF4-AF9 inh: 1; DENV2 CPE: 22*; S100A4 MyoIIA: 0

What do the screens show for `Cc1c(NS(=O)(=O)c2ccc(Cl)c(C(=O)OC(C)C(=O)N3CCOCC3)c2)c(=O)n(-c2ccccc2)n1C` (configuration not stated)?
CaV13 FRET inh: -5; AF4-AF9 inh: -2; SIRT5 inh: -2; DENV2 CPE: -5; S100A4 MyoIIA: -2

Results for CNC[C@@H]1OCCCC[C@@H](C)Oc2ccc(NS(=O)(=O)c3cn(C)cn3)cc2C(=O)N([C@H](C)CO)C[C@H]1C ?
DENV2 CPE: 1

Results for C[C@@H]1CN([C@H](C)CO)C(=O)c2cc(NC(=O)Nc3ccc4c(c3)OCO4)ccc2O[C@@H](C)CCCCO[C@H]1CN(C)S(=O)(=O)c1ccc(Cl)cc1 ?
AF4-AF9 inh: 0; SIRT5 inh: 2; DENV2 CPE: 38*; S100A4 MyoIIA: 2

Results for CN(C)CC(=O)Nc1ccc2c(c1)[C@H]1C[C@H](CC(=O)NC3CCCCC3)O[C@@H](CO)[C@H]1O2 ?
AF4-AF9 inh: 0; SIRT5 inh: 4; DENV2 CPE: 86*; S100A4 MyoIIA: -7

How did CSc1ncc(S(=O)(=O)c2ccccc2)c(=O)[nH]1 do in these assays?
CaV13 FRET inh: 1; AF4-AF9 inh: -3; SIRT5 inh: 20*; DENV2 CPE: 10; S100A4 MyoIIA: -3

Results for O=C(c1ccccn1)N1CC[C@@H]2[C@H]1c1cc(C#Cc3ccccc3)ccc1N[C@@H]2CO ?
AF4-AF9 inh: 3; SIRT5 inh: 0; DENV2 CPE: 3; S100A4 MyoIIA: -3

What do the screens show for `Cc1noc(C)c1NC(=O)N(C)C[C@@H]1Oc2c(cccc2N(C)C)C(=O)N([C@H](C)CO)C[C@@H]1C`?
AF4-AF9 inh: -17; SIRT5 inh: -2; DENV2 CPE: 24*; S100A4 MyoIIA: 5

How did Fc1ccc(F)c(CN2[C@@H]3CNC[C@H]2C3c2ccc(-c3ccncc3)cc2)c1 (some centres not stated) do in these assays?
AF4-AF9 inh: 26*!; SIRT5 inh: 11; DENV2 CPE: 7; S100A4 MyoIIA: -6

What do the screens show for `COc1ccc(CN2CC3(CCN(C(=O)C4CCOCC4)CC3)c3c(n(C)c4cc(OC)ccc34)[C@H]2CO)cc1`?
AF4-AF9 inh: 8; SIRT5 inh: 11; DENV2 CPE: 10; S100A4 MyoIIA: 9

What do the screens show for `O=c1[nH][nH]c2c(N=Cc3ccccc3O)ccc(F)c12`?
SIRT5 inh: 29*; S100A4 MyoIIA: 0

How did Cc1ccc(S(=O)(=O)Nc2ccc3c(c2)C(=O)N([C@@H](C)CO)C[C@H](C)[C@@H](CN(C)S(C)(=O)=O)OCCCC[C@@H](C)O3)cc1 do in these assays?
AF4-AF9 inh: 2; SIRT5 inh: 1; DENV2 CPE: 26*; S100A4 MyoIIA: 0

How did COc1ccccc1-c1ccc([C@H]2[C@@H](CO)N[C@@H]2CNC(=O)C2CCCC2)cc1 do in these assays?
AF4-AF9 inh: -1; SIRT5 inh: 0; DENV2 CPE: 25*; S100A4 MyoIIA: 4

What do the screens show for `CNC(=O)C[C@H]1CC[C@H]2[C@H](COc3ccc(NC(=O)C4CCCCC4)cc3C(=O)N2C)O1`?
AF4-AF9 inh: -2; SIRT5 inh: 0; DENV2 CPE: 2; S100A4 MyoIIA: -4
